The test system of series [1] is Mycobacterium tuberculosis. The experiment in a line: Antimycobacterial activity against Mycobacterium tuberculosis H37Rv after 45 days. The series is classed as functional. The essentials: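 Canetti proportion method. Compound in DMSO is added to Löwenstein–Jensen egg medium before coagulation (30 min, 85 °C), tested at three levels plus a lower one where needed. Tubes are inoculated with H37Rv at 10⁵ cells/ml and incubated 45 days at 37 °C. Colony counts versus drug-free control give percentage inhibition.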

Series [2] has as its system Mycobacterium tuberculosis. The experiment in a line: Ratio of ethambutol dihydrochloride MIC to compound MIC for Mycobacterium tuberculosis H37Rv. The series is classed as functional.
Series [3] can be described thus: Solubility of the compound in deionized water. Type of series: physicochemical.
A further series relates to Bacillus. The experiment in a line: Antibacterial activity against Bacillus idosus B 241 at 50 mg/ml after 24 hrs by agar diffusion test. Type of series: functional. The settings on record: for zone of inhibition at 50000 µg/mL: B 241, 24 h, read-out: DIZ. Summed up: (§1)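 Agar diffusion: wells in agar filled with […] DMSO solution of compound at various concentrations; diameter of clear zone around application point measured. Bacteria grown 24 h at 37 °C on nutrient agar. Compounds first screened at 50 mg/ml; those active then tested at lower concentrations. Bracketed value = lowest concentration (mg/ml) giving zone >11 mm, reported only if activity retained at ≤1.25 mg/ml.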

In a further series the test system is Saccharomyces cerevisiae. The experiment in a line: Antifungal activity against Saccharomyces cerevisiae ATCC 9763 at 50 mg/ml after 72 hrs by agar diffusion test. The settings on record: for zone of inhibition at 50000 µg/mL: ATCC 9763, 72 h, read-out: DIZ. Type of series: functional. The essentials:
(§2)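 Agar diffusion: yeasts grown on yeast peptone dextrose agar and fungi on potato dextrose agar. Wells are filled with […] of compound solution in DMSO at various concentrations, and the clear-zone diameter is measured. Bracketed values give the lowest concentration (mg/ml) that produces a zone >11 mm. A first screen is run at 50 mg/ml.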

The next series relates to Escherichia coli. In words: Antibacterial activity against Escherichia coli ATCC 8739 at 50 mg/ml after 24 hrs by agar diffusion test. The settings on record: for zone of inhibition at 50000 µg/mL: ATCC 8739, 24 h, read-out: DIZ. The series is classed as functional. The essentials:
as §1
For orientation: In agar diffusion tests the substance spreads into inoculated agar from a disc or well.

The test system of the next series is Bacillus cereus. In words: Antibacterial activity against Bacillus cereus ATCC 11778 at 50 mg/ml after 24 hrs by agar diffusion test. The series is classed as functional. The settings on record: for zone of inhibition at 50000 µg/mL: ATCC 11778, 24 h, read-out: DIZ. The essentials:
as §1

The subject of a further series is Priestia megaterium. The experiment in a line: Antibacterial activity against Bacillus megaterium NRRL 1353895 at 50 mg/ml after 24 hrs by agar diffusion test. The series is classed as functional. The settings on record: for zone of inhibition at 50000 µg/mL: NRRL 1353895, 24 h, read-out: DIZ. The essentials:
as §1

The nature of series [4]: Selectivity index, ratio of IC50 for human HEK293T cells to MIC for Mycobacterium tuberculosis H37Rv. The series is classed as functional, HEK-293T.
A further series has as its system Candida tropicalis. The experiment in a line: Antifungal activity against Candida tropicalis ATCC 20336 at 50 mg/ml after 72 hrs by agar diffusion test. Type of series: functional. The settings on record: for zone of inhibition at 50000 µg/mL: ATCC 20336, 72 h, read-out: DIZ. The essentials:
as §2

The next series relates to HEK-293T. The experiment in a line: Cytotoxicity against human HEK293T cells after 72 hrs by MTT assay. The series is classed as cell-based. The essentials:
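293T cells in RPMI-1640 with 10% heat-inactivated FCS and 2 mM L-glutamine, 37 °C, 5% CO2. Cells seeded at 3.5 × 10⁵ cells/ml, grown 24 h, then exposed 72 h to DMSO-diluted compounds (final solvent ≤0.5%), ≥8 wells per concentration. MTT added 4 h, formazan dissolved in 5% HCOOH/2-propanol, absorbance read at 580 nm. IC50 obtained by sigmoidal nonlinear regression against untreated control.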
On the technique in general: Formazan colour is commonly taken as a measure of viable cells.

The test system of a further series is Acinetobacter johnsonii. The experiment in a line: Antibacterial activity against Acinetobacter johnsonii ATCC 17909 at 50 mg/ml after 24 hrs by agar diffusion test. The series is classed as functional. Summed up:
as §1

The test system of a further series is Bacillus subtilis. In words: Antibacterial activity against Bacillus subtilis ATCC 6633 at 50 mg/ml after 24 hrs by agar diffusion test. The series is classed as functional. The settings on record: for zone of inhibition at 50000 µg/mL: ATCC 6633, 24 h, read-out: DIZ. Summed up:
as §1

In a further series the test system is Bacillus mycoides. The experiment in a line: Antibacterial activity against Bacillus mycoides DSMZ 274 at 50 mg/ml after 24 hrs by agar diffusion test. Type of series: functional. The settings on record: for zone of inhibition at 50000 µg/mL: DSMZ 274, 24 h, read-out: DIZ. The essentials: as §1
Another series deals with Staphylococcus aureus. The experiment in a line: Antibacterial activity against Staphylococcus aureus NRRL B 313 at 50 mg/ml after 24 hrs by agar diffusion test. The settings on record: for zone of inhibition at 50000 µg/mL: NRRL B 313, 24 h, read-out: DIZ. The series is classed as functional. The essentials: (§3)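 Agar diffusion: bacteria grown 24 h at 37 °C on nutrient agar. Wells in the agar are filled with […] of compound solution in DMSO at various concentrations. The diameter of the clear zone around the application point is measured. Bracketed values give the lowest concentration (mg/ml) that produces a zone >11 mm. A first screen is run at 50 mg/ml.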

Series [5] has as its system Micrococcus luteus. The experiment in a line: Antibacterial activity against Sarcina lutea ATCC 9341 at 50 mg/ml after 24 hrs by agar diffusion test. The settings on record: for zone of inhibition at 50000 µg/mL: ATCC 9341, 24 h, read-out: DIZ. Type of series: functional. The essentials: as §3
Series [6] concerns Micrococcus luteus. The experiment in a line: Antibacterial activity against Micrococcus luteus ATCC 9631 at 50 mg/ml after 24 hrs by agar diffusion test. The series is classed as functional. Summed up: as §1
In a further series the test system is Penicillium chrysogenum. The experiment in a line: Antifungal activity against Penicillium chrysogenum CECT 2802 at 50 mg/ml after 72 hrs by agar diffusion test. The series is classed as functional. The settings on record: for zone of inhibition at 50000 µg/mL: CECT 2802, 72 h, read-out: DIZ. Summed up: as §2

≈ marks a conversion by molar mass, not a printed value. Calls of active or inactive are those of the source. The calls are words filed in the database; no cut-off is given here. Where only a bound is given, the exact number is not on record here.

In general, MIC refers to the lowest concentration found to suppress growth. Read a low MIC as a more susceptible organism. Compound `CC[C@@H](CO)N1Cc2ccccc2C1=O` showed an MIC in series [1] greater than 31.2 µM. Besides, the Ratio in [2] was determined as 2.
On to `CC(C)=CCC/C(C)=C/CNCCNC1C2CC3CC(C2)CC1C3` (centres undefined) [SQ109], for which the Ratio in series [2] is on record as 35.
As a reminder, the solubility is the concentration that dissolves in the medium under given conditions. Compound `CC[C@@H](CO)NCCN[C@@H](CC)CO.Cl.Cl` [ETHAMBUTOL HYDROCHLORIDE] showed an MIC in series [1] of 7.22 µM. Besides, the solubility in [3] came to 100000 µg/mL.
Turning to `CC[C@@H](CO)NC(=O)c1ccccc1C(=O)N[C@@H](CC)CO`, the MIC in series [1] was greater than 16.2 µM. Also, the Ratio in [2] amounted to 2.
On the same counts, the results for `CCNC(=O)N[C@@H](CC)CO` are greater than 24.4 µM and 2.
Usually IC50 stands for the concentration at which inhibition is half-maximal. Low values mean higher potency, high ones lower potency. For the compound `CC[C@H](CO)NC(=O)/C=C/c1ccccc1`, the MIC in series [1] stood at 9.12 µM (≈ 2 µg/mL). For the same compound, the “diameter of the inhibition zone (DIZ)” value with Bacillus, in the series on Escherichia coli, in the series with Acinetobacter johnsonii, in the series with Bacillus subtilis and with Micrococcus luteus [6] was “inactive” each time. Besides, the zone of inhibition at 50000 µg/mL in the series on Saccharomyces cerevisiae worked out at 13 mm; in the series with Bacillus cereus, 12 mm; with Priestia megaterium, 12 mm; in the series on Candida tropicalis, 11 mm; in the series with Bacillus mycoides, 12 mm; with Staphylococcus aureus, 12 mm. The zone of inhibition at 50000 µg/mL in the series on Micrococcus luteus [5] came to 15 mm. Also, the “Selectivity Index” value in series [4] is reported as 23.1. This compound returned an IC50 in the series on HEK-293T of 211 µM. Moreover, the solubility in series [3] is less than 1000 µg/mL.
With `CC[C@@H](CO)NC(=O)c1ccccc1O`, the MIC in series [1] is greater than 23.9 µM. In addition, the Ratio in series [2] was 2.
`CC[C@H](CO)Nc1ccc2c3c(cccc13)C(=O)N([C@H](CC)CO)C2=O` had an MIC in series [1] of 14 µM (≈ 5 µg/mL). Besides, the “diameter of the inhibition zone (DIZ)” value in the series with Bacillus, with Saccharomyces cerevisiae, with Bacillus cereus, with Priestia megaterium, in the series on Penicillium chrysogenum and in the series on Acinetobacter johnsonii was “inactive” throughout. Also, the “diameter of the inhibition zone (DIZ)” value in the series with Bacillus subtilis, in the series with Bacillus mycoides, with Staphylococcus aureus and with Micrococcus luteus [5] was “inactive” each time. Besides, in [4], the “Selectivity Index” value is listed as 3.4. In addition, in the series with HEK-293T, the IC50 was determined as 47 µM. In series [3], this compound showed a solubility of less than 1000 µg/mL.
Compound `CC[C@@H](CO)NP(=O)(c1ccccc1)c1ccccc1` gave an MIC in [1] greater than 17.3 µM. In addition, the Ratio in series [2] is listed as 2.
For the compound `CC[C@@H](CO)NC(=O)/C=C/c1ccccc1`, in series [1], the MIC was greater than 22.8 µM. Besides, in [2], the Ratio turned out to be 2.
`CC[C@H](CO)Nc1ncccn1`: the MIC in [1] was greater than 29.9 µM. For the same compound, the “diameter of the inhibition zone (DIZ)” value in the series on Bacillus, in the series on Saccharomyces cerevisiae, in the series with Escherichia coli, in the series with Priestia megaterium, in the series on Penicillium chrysogenum and in the series with Candida tropicalis was “inactive” each time. The “diameter of the inhibition zone (DIZ)” value with Acinetobacter johnsonii, with Bacillus subtilis, in the series on Bacillus mycoides, in the series with Staphylococcus aureus, in the series on Micrococcus luteus [5] and in the series with Micrococcus luteus [6] was “inactive” throughout. Besides, in the series on Bacillus cereus, the zone of inhibition at 50000 µg/mL was 12 mm.
`CC[C@H](CO)N1C(=O)c2cccc3cccc(c23)C1=O` returned a minimal inhibitory concentration (MIC) in series [1] greater than 18.6 µM. For the same compound, the “diameter of the inhibition zone (DIZ)” value in the series with Bacillus, with Saccharomyces cerevisiae, in the series with Escherichia coli, in the series on Bacillus cereus, in the series on Priestia megaterium and in the series with Candida tropicalis was “inactive” throughout. For the same compound, the “diameter of the inhibition zone (DIZ)” value in the series on Acinetobacter johnsonii, in the series with Bacillus subtilis, in the series on Bacillus mycoides, in the series with Staphylococcus aureus, with Micrococcus luteus [5] and in the series with Micrococcus luteus [6] was “inactive” in each case. Moreover, the zone of inhibition at 50000 µg/mL in the series with Penicillium chrysogenum was 10 mm.
Consider `CC[C@H](CO)N1Cc2ccccc2C1`, for which it took 10.5 µM (≈ 2 µg/mL) to inhibit growth in series [1] (MIC). The zone of inhibition at 50000 µg/mL was determined as 20 mm with Bacillus; 16 mm with Saccharomyces cerevisiae; 25 mm in the series on Escherichia coli; 25 mm with Bacillus cereus; 10 mm with Penicillium chrysogenum; 21 mm in the series on Candida tropicalis. The zone of inhibition at 50000 µg/mL in the series on Bacillus subtilis was found to be 11 mm; with Bacillus mycoides, 23 mm; in the series with Staphylococcus aureus it was 25 mm. In addition, the “Selectivity Index” value in series [4] stood at 11.7. Further, the IC50 in the series on HEK-293T came to 122 µM. Further, the solubility in series [3] is less than 1000 µg/mL.
`CC[C@H](CO)NC(=O)c1ccc2ccccc2c1` yielded an MIC in series [1] greater than 20.6 µM. Moreover, the “diameter of the inhibition zone (DIZ)” value with Bacillus, with Saccharomyces cerevisiae, in the series with Escherichia coli, in the series with Bacillus cereus, in the series with Priestia megaterium and in the series on Penicillium chrysogenum was “inactive” each time. For the same compound, the “diameter of the inhibition zone (DIZ)” value in the series with Candida tropicalis, in the series on Acinetobacter johnsonii, with Bacillus subtilis, with Bacillus mycoides, with Staphylococcus aureus and in the series with Micrococcus luteus [5] was “inactive” throughout. Further, the “diameter of the inhibition zone (DIZ)” value in the series with Micrococcus luteus [6] was “inactive”.
`CC[C@H](CO)N1C(=O)C=C(C)C1=O` displayed an MIC in series [1] of 27.3 µM (≈ 5 µg/mL). The zone of inhibition at 50000 µg/mL turned out to be 23 mm in the series on Bacillus; 21 mm in the series on Saccharomyces cerevisiae; 32 mm with Escherichia coli; 28 mm in the series with Bacillus cereus; 20 mm in the series with Priestia megaterium; 25 mm in the series on Penicillium chrysogenum. Besides, the zone of inhibition at 50000 µg/mL worked out at 20 mm in the series with Candida tropicalis; 21 mm with Acinetobacter johnsonii (ATCC 17909, 24 h, read-out: DIZ); 21 mm in the series with Bacillus subtilis; 24 mm with Bacillus mycoides; 20 mm in the series on Staphylococcus aureus; 21 mm with Micrococcus luteus [5]. Also, in the series on Micrococcus luteus [6] (ATCC 9631, 24 h, read-out: DIZ), the zone of inhibition at 50000 µg/mL turned out to be 22 mm.
